According to PubChem BioAssay:
Inconclusive results are not listed.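 Rule for the calls, unless noted: active = inhibition over a set limit, the all-compound mean plus 3 SD, in both replicate runs; inconclusive = over that limit in just one replicate run; inactive = at or under that limit in both runs.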

Assays:
[1] = S. cerevisiae growth inhibition in permissive medium (OD615), pilot counter-assay for S. cerevisiae lifespan shortening project, permissive growth control (AID 705;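 active = growth inhibition above 25% in both replicates, a cutoff set 3 SD above the mean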); details: OD615, 24 h, at 10 µM, hits give high values
In short: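 System: S. cerevisiae with engineered DeaD lifespan system / Measured by: absorbance (optical density) at 615 nm / Read-out: reduction in yeast growth (OD615) / Times: 4 h cell pre-growth, 24 h exposure at 30 °C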

[2] = S. cerevisiae growth inhibition in restrictive medium, OD615, pilot screen, restrictive growth control, yeast lifespan reduction project (AID 706;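 active = growth inhibition above a set limit, 3 SD over mean compound inhibition, in both replicates, cut at about 43% in these data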;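 note: modified DeaD lifespan yeast strain shifted to restrictive glucose medium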); details: OD615, 48 h, at 10 µM, hits give high values
In short: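 System: Engineered S. cerevisiae DeaD strain | Buffer or medium: Glucose-based CSMM-D restrictive medium | Schedule: 4 h pre-incubation, 48 h exposure at 30 °C | Technique: Optical density at 615 nm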

[3] = doxorubicin toxicity protection in MRP-1 cells – H69AR cells, CellTiter-Glo, duplicate, MRP-1 activator project, pilot screen (AID 807;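 active = viability increase at or above a cutoff of the median across tested compounds plus 3 SD, cut at about 8.5% in these data, passing the limit was not always enough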;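 note: compound pretreatment 18-22 h then 72 h combined with doxorubicin; 0% = doxorubicin alone and 100% = vehicle without doxorubicin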); details: H69AR viability with doxorubicin, CellTiter-Glo luminescence; at 10 µM; hits give high values
[4] = viability of HCT116 without oncogenic beta-catenin – human colon tumor cells, pilot screen (AID 823;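 active = cell viability at or below a set limit in both duplicate runs, the limit being the all-compound median minus 4 SD, cut at about 23% in these data, passing the limit was not always enough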;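 note: 0% = wells killed by 20 µM Hyamine and 100% = untreated DMSO cell wells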); details: HCT116 beta-catenin knockout viability, CellTiter-Glo, 60 h; at 10 µM; hits give low values
[5] = viability of PTEN-null HCT116 cells – cell-based, HCT116 clonal line, CellTiter-Glo, pilot screen (AID 824;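 active = viability at or below 27.92% in each of two runs, the all-compound median minus 4 SD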;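 note: 0% = 20 µM Hyamine control and 100% = vehicle cell control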); details: HCT116 PTEN-deleted viability, 60 h, at 10 µM, hits give low values
[6] = RAM pathway blockade in budding yeast – dse1pr::URA3 reporter, 5-FOA selection, pilot screen (AID 869);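 note: 0% = DMSO wells with no growth and 100% = 10 µM 1-NA-PP1 with full growth; RAM network block rescues cells from 5-FOA so hits raise OD615 growth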; details: S. cerevisiae dse1pr::URA3 5-FOA growth, OD615, 2 d; at 10 µM; hits give high values; strain carries analog-sensitive mutant Cbk1 kinase
[7] = RAM signaling pathway blockade in yeast – S. cerevisiae, Pdr1DBD-CYC8 efflux-inhibited sensitized strain, primary screen (AID 1298;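 active = RAM network inhibition above 8.4% in each of two replicates, 3 SD over the compound average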;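 note: 0% = DMSO untreated cells without growth and 100% = 10 µM 1-NA-PP1 full growth; higher means more yeast growth rescued from 5-FOA killing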); details: S. cerevisiae cbk1-as DSE1-URA3 strain, 5-FOA growth OD615, 2 d; at 50 µM; hits give high values

O=C(Nc1nnc(CC(=O)N2CCCC2)s1)c1cnccn1
inactive: growth inhibition [1] -3.58% | growth inhibition [2] 4.7% | viability increase [3] -1.2% | viability [4] 104% | viability [5] 100% | inhibition [6] 1.66% | RAM network inhibition [7] -0.94%

COc1ccc(S(=O)(=O)NCc2ccc3c(c2)cc(C)n3C)cc1
inactive: growth inhibition [1] -0.89% | growth inhibition [2] -11.2% | viability increase [3] -4.17% | viability [4] 99.1% | viability [5] 96% | inhibition [6] 1.31% | RAM network inhibition [7] 7.17%

Clc1ccccc1N1CCN(c2ncnc3nc[nH]c23)CC1
inactive: growth inhibition [1] 7.42% | growth inhibition [2] -4.18% | viability increase [3] -1.4% | viability [4] 95% | viability [5] 95.7% | inhibition [6] 4.08% | RAM network inhibition [7] 5.77%

COc1ccc(C2C(C(=O)NC(C)C)c3ccccc3C(=O)N2C)cc1OC (stereo unspecified)
inactive: growth inhibition [1] -12.9% | growth inhibition [2] -13.2% | viability increase [3] -0.58% | viability [4] 105% | viability [5] 101% | inhibition [6] 0.95% | RAM network inhibition [7] 5.34%

COc1cc(OC)cc(C(=O)NCC2CCCO2)c1 (stereo unspecified)
inactive: growth inhibition [1] -7.69% | growth inhibition [2] 10.1% | viability increase [3] -1.51% | viability [4] 94.6% | viability [5] 91.7% | inhibition [6] 0.465% | RAM network inhibition [7] 0.29%

CC(=O)Nc1cc(NC(C)=O)c(CC(C)C)s1
inactive: growth inhibition [1] -6.92% | growth inhibition [2] 2.99% | viability increase [3] -0.12% | viability [4] 94.9% | viability [5] 101% | inhibition [6] 0.44% | RAM network inhibition [7] 2.34%

CCOCCCNC(=O)C(NC(=O)C1CCC(=O)N1)c1ccc(C)cc1 (stereo unspecified)
inactive: growth inhibition [1] -2.92% | growth inhibition [2] -1.24% | viability increase [3] -0.58% | viability [4] 109% | viability [5] 98.8% | inhibition [6] 1.03% | RAM network inhibition [7] 5.24%

CN(CC(=O)NC1CCCc2ccccc21)S(=O)(=O)c1ccc2c(c1)c(=O)n(C)c(=O)n2C (stereo unspecified)
inactive: growth inhibition [1] -9.17% | growth inhibition [2] -10.7% | viability increase [3] -3.54% | viability [4] 95.3% | viability [5] 94% | inhibition [6] 2.24% | RAM network inhibition [7] 1.42%

CCOC(=O)COC(=O)c1ccc(O)cc1
inactive: growth inhibition [1] -4.13% | growth inhibition [2] -13.5% | viability increase [3] -0.28% | viability [4] 93% | viability [5] 97.8% | inhibition [6] 1.47% | RAM network inhibition [7] 0.37%

CCc1nnc(NC(=O)CCC(=O)O)s1
inactive: growth inhibition [1] -7.04% | growth inhibition [2] -5.46% | viability increase [3] 0.56% | viability [4] 98.3% | viability [5] 96.3% | inhibition [6] 0.815% | RAM network inhibition [7] 2.03%

O=C(NCc1nc2ccccc2[nH]1)c1cccs1
inactive: growth inhibition [1] -13.9% | growth inhibition [2] -1.7% | viability increase [3] 0.55% | viability [4] 105% | viability [5] 103% | inhibition [6] 2.04% | RAM network inhibition [7] 5.75%

Cc1cccc(-n2c(Cc3cc(=O)[nH]c(=O)[nH]3)nnc2SCC(=O)N2CCCCC2)c1
inactive: growth inhibition [1] 4% | growth inhibition [2] 16.8% | viability increase [3] -0.52% | viability [4] 106% | viability [5] 87.8% | inhibition [6] 3.3% | RAM network inhibition [7] -0.11%

CC(C)N(C(=O)COc1ccc(Br)cc1Cl)C(C)C
inactive: growth inhibition [1] -6.94% | growth inhibition [2] -12.8% | viability increase [3] 0.81% | viability [4] 76.5% | viability [5] 83.1% | inhibition [6] 1.12% | RAM network inhibition [7] 0.74%

CCOc1ccc(-c2cc(CCCC(=O)NCc3cccnc3)no2)cc1
inactive: growth inhibition [1] 0.205% | growth inhibition [2] 12.9% | viability increase [3] -3.69% | viability [4] 82.2% | viability [5] 92.9% | inhibition [6] 0.54% | RAM network inhibition [7] 2.74%

CC1=CS/C(=C(/C#N)C(=O)N2CCCCC2)N1c1ccccc1
inactive: growth inhibition [1] -0.66% | growth inhibition [2] -8.34% | viability increase [3] -1.48% | viability [4] 97.3% | viability [5] 95.8% | inhibition [6] 0.425% | RAM network inhibition [7] 2.37%

Oc1ccc(Br)cc1-c1nc2cnccn2c1NC1CCCC1
inactive: growth inhibition [1] -11.9% | growth inhibition [2] 1.74% | viability increase [3] -7.32% | viability [4] 55.5% | viability [5] 54.6% | inhibition [6] -0.895% | RAM network inhibition [7] -1.71%

CCc1ccc(NC(=O)c2ccc3c(c2)C(=O)N(Cc2ccco2)C3=O)cc1
inactive: growth inhibition [1] -3.35% | growth inhibition [2] 7.26% | viability increase [3] -2.41% | viability [4] 93.6% | viability [5] 89.6% | inhibition [6] 0.185% | RAM network inhibition [7] 1.5%

CC1(C)CC(=O)C=C(Nc2ccccc2F)C1
inactive: growth inhibition [1] -10.4% | growth inhibition [2] -10.5% | viability increase [3] -2.25% | viability [4] 111% | viability [5] 98.3% | inhibition [6] -0.01% | RAM network inhibition [7] 1.22%
